Laboratory results as given in ChEMBL document CHEMBL4316592, “Synthesis of new derivatives of boehmeriasin A and their biological evaluation in liver cancer” (Eur J Med Chem, 2019).
Active and inactive are the calls of the source. The calls are words filed in the database; no cut-off is given here.

What was measured:
[1] = tested on: Huh-7; assay: Cytotoxicity against human HuH7 cells after 72 hrs by SRB assay; format: functional, cell-based; conditions: Homo sapiens, Huh-7, 72 h; read-out: IC50
How it was run: (§1)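 SRB assay. Cells plated per well (HCT116 3000; Huh7, Hep3B, HepG2, MCF-7 2000; Mahlavu, FOCUS, SNU475 1000) and grown 24 h. Compounds came from 20 mM DMSO stocks and were tested in triplicate, 40 to 2,5 (or 2,5 to 0,03) per printed range, for 72 h. Cells fixed in 10% TCA, stained with 0.4% SRB, dye dissolved in 10 mM Tris, A515 read. IC50 derived after DMSO normalization.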

[2] = tested on: MCF7; assay: Cytotoxicity against human MCF7 cells after 72 hrs by SRB assay; format: functional, cell-based; conditions: Homo sapiens, MCF7, 72 h; read-out: IC50; how it was run: as §1
[3] = tested on: Hep 3B2; assay: Cytotoxicity against human Hep3B cells after 72 hrs by SRB assay; format: functional, cell-based; conditions: Homo sapiens, Hep3B, 72 h; read-out: IC50; how it was run: as §1
[4] = tested on: Mahlavu; assay: Induction of apoptosis in human Mahlavu cells assessed as viable cells at 1 uM after 48 hrs by Annexin V-FITC/propidium iodide staining-based flow cytometric analysis (reference value: 98.48%); format: functional; conditions: read-out: Activity
[5] = tested on: Mahlavu; assay: Induction of apoptosis in human Mahlavu cells assessed as late apoptotic cells at 1 uM after 48 hrs by Annexin V-FITC/propidium iodide staining-based flow cytometric analysis (reference value: 1.45%); format: functional
[6] = tested on: Mahlavu; assay: Induction of apoptosis in human Mahlavu cells assessed as necrotic cells at 1 uM after 48 hrs by Annexin V-FITC/propidium iodide staining-based flow cytometric analysis (reference value: 0.07%); format: functional
[7] = tested on: Huh-7; assay: Cell cycle arrest in human HuH7 cells assessed as accumulation of cells at G2/M phase at 1 uM after 24 hrs by propidium iodide staining-based flow cytometric analysis (reference value: 37.3%); format: functional
[8] = tested on: Mahlavu; assay: Cell cycle arrest in human Mahlavu cells assessed as accumulation of cells at subG1 phase at 1 uM after 48 hrs by propidium iodide staining-based flow cytometric analysis (reference value: 22.6%); format: functional
[9] = tested on: Mahlavu; assay: Down-regulation of CDK2 protein expression in human Mahlavu cells at 1 uM after 24 to 72 hrs by Western blot analysis; format: functional, cell-based
[10] = biological target: RAC-alpha serine/threonine-protein kinase (Homo sapiens) (UniProt P31749); assay: Inhibition of Akt phosphorylation in human Mahlavu cells at 1 uM after 72 hrs by Western blot analysis; format: cell-based
[11] = biological target: RAC-alpha serine/threonine-protein kinase (Homo sapiens) (UniProt P31749); assay: Inhibition of Akt phosphorylation in human HuH7 cells at 1 uM after 72 hrs by Western blot analysis; format: cell-based
[12] = biological target: RAC-alpha serine/threonine-protein kinase (Homo sapiens) (UniProt P31749); assay: Inhibition of AKT phosphorylation in human Mahlavu cells at 1 uM after 24 to 72 hrs by Western blot analysis; format: cell-based

Chain of RAC-alpha serine/threonine-protein kinase (Homo sapiens) (P31749 whole entry): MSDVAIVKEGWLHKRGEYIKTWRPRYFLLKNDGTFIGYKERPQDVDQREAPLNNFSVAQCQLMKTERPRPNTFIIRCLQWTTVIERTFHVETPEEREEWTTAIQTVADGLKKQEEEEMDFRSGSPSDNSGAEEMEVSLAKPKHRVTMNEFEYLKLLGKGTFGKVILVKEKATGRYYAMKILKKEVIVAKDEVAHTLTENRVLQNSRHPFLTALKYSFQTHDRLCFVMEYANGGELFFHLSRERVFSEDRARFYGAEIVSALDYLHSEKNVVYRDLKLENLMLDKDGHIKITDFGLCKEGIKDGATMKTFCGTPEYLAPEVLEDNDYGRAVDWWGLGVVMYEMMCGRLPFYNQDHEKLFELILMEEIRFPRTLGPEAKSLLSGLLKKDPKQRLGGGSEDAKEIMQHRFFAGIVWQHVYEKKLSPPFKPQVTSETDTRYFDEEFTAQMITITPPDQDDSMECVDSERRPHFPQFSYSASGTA

inhibition [10]	inhibition [11]	inhibition [12]	Structure (SMILES)	IC50 [1]	IC50 [2]	IC50 [3]	viability at 1 µM [4]	Activity [5]	Activity [6]	Activity [7]	Activity [8]	Activity [9]
			COc1ccc2c3c(c4cc(OC)c(OC)cc4c2c1)CN1CCCC[C@@H]1C3	8 nM	5 nM	16 nM	91.8%	7.07%	1.16%	27.4%	28.3%	Active
Active	Active	Active	COc1ccc2c3c(c4cc(OC)c(OC)cc4c2c1)CN1CCCCC1C3O (racemic)	2 nM	1 nM	17 nM	99%	0.98%	0.07%	32.1%	20.4%	Active
